Assay results taken from ChEMBL document CHEMBL3769308, “Melanin-Concentrating Hormone Receptor 1 Antagonists Lacking an Aliphatic Amine: Synthesis and Structure-Activity Relationships of Novel 1-(Imidazo[1,2-a]pyridin-6-yl)pyridin-2(1H)-one Derivatives” (J Med Chem, 2016).
Each block holds one molecule with its values, some of them ahead of it.

Assays:
[1] = biological target: Melanin-concentrating hormone receptor 1 (Rattus norvegicus, UniProt P97639); assay: Displacement of [125I]-MCH (4 to 19 residues) from rat MCHR1 expressed in CHO cell membranes after 1 hr by liquid scintillation counting analysis
How it was run: (§1)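 Membranes from MCHR1-expressing CHO cells, homogenized in NaHCO3/EDTA with protease inhibitors, 100000g pellet held at 2 mg/mL protein in 20 mM Tris-HCl pH 7.5, 5 mM EDTA, protease inhibitors.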

[2] = biological target: T1, Melanin-concentrating hormone receptor 1 (Homo sapiens, UniProt Q99705); assay: Displacement of [125I]-MCH (4 to19 residues) from human MCHR1 expressed in CHO cell membranes after 1 hr by liquid scintillation counting analysis; how it was run: as §1
[3] = system: Rattus norvegicus; assay: Antiobesity activity in diet-induced obese F344/jcl rat assessed as reduction in body weight at 3 mg/kg, po qd administered through repeated dosing for 2 weeks measured during 2 weeks of dosing relative to vehicle-treated control; format: functional; set-up: scale not given: the % may be the effect or the level left
How it was run: (§2)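 Male DIO F344/Jcl rats (45 weeks old, high-fat diet), habituated and grouped as for feeding study; once-daily oral dosing in 0.5% methylcellulose at 2 mL/kg for 2 weeks, 1–3 h before dark onset after weighing, n = 6. Body weight change as percent of initial weight, compared with vehicle.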

[4] = Tmax in Sprague-Dawley rat at 1 mg/kg, po administered through cassette dosing by LC/MS/MS analysis; format: ADME, organism-based; details: in vivo
[5] = Ratio of drug level in brain to plasma in diet-induced obese F344/jcl rat at 3 mg/kg, po administered on day 1 measured 24 hrs post dose; format: ADME, organism-based; details: read-out: BPR
How it was run: (§3)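 From the DIO F344 rat 2-day feeding study (oral, 0.5% methylcellulose): plasma and brain concentrations taken 24 h after the day-1 dose; brain/plasma ratio from these.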

[6] = AUC (0 to 8 hrs) in Sprague-Dawley rat at 1 mg/kg, po administered through cassette dosing by LC/MS/MS analysis; format: ADME, organism-based; set-up: time < 8 hr, dose 1 mg/kg, route oral; details: in vivo
[7] = Volume of distribution at steady state in Sprague-Dawley rat at 0.1 mg/kg, iv by LC/MS/MS analysis; format: ADME, organism-based; details: in vivo, read-out: Vdss
How it was run: (§4)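 Nonfasted male SD rats (8 weeks old, n = 3) given 0.1 mg/kg iv by cassette dosing; plasma deproteinized with acetonitrile, centrifuged, and supernatant concentrations measured by LC/MS/MS.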

[8] = Plasma concentration in diet-induced obese F344/jcl rat at 3 mg/kg, po administered on day 1 measured 24 hrs post dose; format: ADME, organism-based; how it was run: as §3
[9] = Cmax in Sprague-Dawley rat at 1 mg/kg, po administered through cassette dosing by LC/MS/MS analysis; format: ADME, organism-based; set-up: dose 1 mg/kg, route oral; details: in vivo
[10] = system: Plasma; assay: Free plasma concentration in diet-induced obese F344/jcl rat at 10 mg/kg administered after 24 hrs in day 1; format: ADME, organism-based; details: in vivo
How it was run: (§5)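 Plasma level 24 h after day-1 oral dose in DIO F344 rats multiplied by the free fraction measured in DIO rat plasma to give free concentration.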

[11] = species on record: Rattus norvegicus; assay: animal or person; details: F344/jcl, po, 48 h, read-out: INH
[12] = species on record: Rattus norvegicus; assay: animal or person; details: F344/jcl, po, 336 h, read-out: INH
[13] = species on record: Rattus norvegicus; assay: animal or person; details: F344/jcl, po, 48 h, read-out: INH; remark: listed apart in the source
[14] = Plasma concentration in diet-induced obese F344/jcl rat at 10 mg/kg, po administered on day 1 measured 24 hrs post dose; format: ADME, organism-based; how it was run: as §3
[15] = Unbound fraction in po dosed diet-induced obese F344/jcl rat plasma; format: ADME, organism-based
[16] = Lipophilicity, log D of the compound at pH 7.4; format: physicochemical; details: buffer
How it was run: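 Chromatographic HPLC method with UV detection, estimating octanol/buffer partition at pH 7.4.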

[17] = species on record: Rattus norvegicus; assay: animal or person; details: F344/jcl, po, 336 h, read-out: INH; remark: listed apart in the source
[18] = system: HepG2; assay: Induction of phospholipidosis in human HepG2 cells at 0.6 to 20 uM after 24 hrs by NBD-PE-based fluorometric analysis; format: cell-based; details: hepg2, 24 h
How it was run: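 HepG2 cells in DMEM with 5% FBS, precultured 24 h, then exposed 24 h at 37 °C to 60 μM NBD-PE medium plus compound medium (0.6 or 20 μM, added 1:1); amiodarone 10 μM final as reference. NBD-PE uptake fluorescence (ex 485/em 538), blank subtracted, expressed relative to amiodarone; maximum value taken.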

[19] = Drug uptake in diet-induced obese F344/jcl rat brain at 3 mg/kg, po administered on day 1 measured 24 hrs post dose; format: ADME, organism-based; details: read-out: Drug uptake; how it was run: as §3
[20] = system: Plasma; assay: Free plasma concentration in diet-induced obese F344/jcl rat at 3 mg/kg, po administered on day 1 measured 24 hrs post dose; format: ADME, organism-based; details: in vivo; how it was run: as §5
[21] = Oral bioavailability in Sprague-Dawley rat at 1 mg/kg, administered through cassette dosing by LC/MS/MS analysis; format: ADME, organism-based; details: in vivo
[22] = system: Mus musculus; assay: Anorectic activity in po dosed high fat diet fed wild type mouse assessed as reduction of food intake administered for 3 days measured during 3 days of dosing; format: functional, organism-based
How it was run: (§6)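 Male MCHR1-deficient and wild-type littermate mice (45 weeks old) on high-fat diet D12451 from 5 weeks, singly housed, acclimated with 0.5 mL tap water dosing, grouped by day −3 to −1 intake and day −1 weight. Oral vehicle (0.5% methylcellulose) or suspension at 10 mL/kg for 3 days, n = 5–6; cumulative 3-day intake; Williams test.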

[23] = Total clearance in Sprague-Dawley rat at 0.1 mg/kg, iv administered through cassette dosing by LC/MS/MS analysis; format: ADME, organism-based; details: in vivo; how it was run: as §4
[24] = biological target: T1, Melanin-concentrating hormone receptor 1; format: functional, cell-based, CHO
[25] = Drug uptake in diet-induced obese F344/jcl rat brain at 10 mg/kg, po administered on day 1 measured 24 hrs post dose; format: ADME, organism-based; how it was run: as §3
[26] = system: Mus musculus; assay: Effect on food intake in MCHR-deficient high fat diet fed mouse at 10 to 30 mg/kg, po administered for 3 days measured during 3 days of dosing; format: ADME, organism-based; details: in vivo, 72 h; how it was run: as §6
[27] = system: Rattus norvegicus; assay: Antiobesity activity in diet-induced obese F344/jcl rat assessed as reduction in body weight at 10 mg/kg, po qd administered through repeated dosing for 2 weeks measured during 2 weeks of dosing relative to vehicle-treated control; format: functional; set-up: scale not given: the % may be the effect or the level left; how it was run: as §2
[28] = Ratio of drug level in brain to plasma in diet-induced obese F344/jcl rat at 10 mg/kg, po administered on day 1 measured 24 hrs post dose; format: ADME, organism-based; details: read-out: BPR; how it was run: as §3

Chain of Melanin-concentrating hormone receptor 1 (Rattus norvegicus, UniProt P97639) (P97639 whole entry, the tested form may be a part): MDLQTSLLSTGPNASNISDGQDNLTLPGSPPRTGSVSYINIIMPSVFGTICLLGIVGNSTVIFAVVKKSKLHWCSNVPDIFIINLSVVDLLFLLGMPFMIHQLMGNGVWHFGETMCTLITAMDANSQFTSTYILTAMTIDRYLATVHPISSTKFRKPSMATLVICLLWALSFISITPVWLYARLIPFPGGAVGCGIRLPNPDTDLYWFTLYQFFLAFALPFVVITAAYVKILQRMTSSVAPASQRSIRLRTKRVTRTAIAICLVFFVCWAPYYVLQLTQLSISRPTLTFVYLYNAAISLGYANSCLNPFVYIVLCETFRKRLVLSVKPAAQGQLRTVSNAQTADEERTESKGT
T1 sequence (Q99705 whole entry, the tested form may be a part): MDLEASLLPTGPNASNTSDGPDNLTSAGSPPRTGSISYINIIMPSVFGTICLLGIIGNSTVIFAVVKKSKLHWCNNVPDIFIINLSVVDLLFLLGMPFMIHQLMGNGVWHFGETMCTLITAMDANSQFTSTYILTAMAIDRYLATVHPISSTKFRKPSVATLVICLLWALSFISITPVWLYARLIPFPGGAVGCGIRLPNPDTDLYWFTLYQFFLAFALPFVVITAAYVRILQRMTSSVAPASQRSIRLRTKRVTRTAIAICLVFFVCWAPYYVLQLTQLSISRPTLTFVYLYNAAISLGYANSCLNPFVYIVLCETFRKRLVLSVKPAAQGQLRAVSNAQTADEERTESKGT

Compound: Cc1c(C2CC2)nc2ccc(-n3ccc(OCc4ccc(C(C)C)cc4)cc3=O)cn12
IC50 [1]: 240 nM | IC50 [2]: 410 nM

Compound: CCc1nc2ccc(-n3ccc(OCc4ccccc4)cc3=O)cn2c1C
IC50 [1]: 120 nM | IC50 [2]: 120 nM

Compound: Cc1c(CO)nc2ccc(-n3ccc(OCc4ccc(F)cc4)cc3=O)cn12
IC50 [1]: > 1000 nM | IC50 [2]: > 1000 nM

Compound: Cc1c(C2CC2)nc2ccc(-n3ccc(OCc4cccs4)cc3=O)cn12
IC50 [1]: 130 nM | IC50 [2]: 95 nM

Compound: Cc1c(C#N)nc2ccc(-n3ccc(OCc4ccc(F)cc4)cc3=O)cn12
IC50 [1]: > 1000 nM | IC50 [2]: > 1000 nM

Compound: Cc1oc2ccc(NC(=O)COc3ccc(OC(F)(F)F)cc3)cc2c1C
IC50 [1]: > 1000 nM | IC50 [2]: > 1000 nM

Compound: Cc1c(C2CC2)nc2ccc(-n3cccc(Oc4ccc(OC(F)(F)F)cc4)c3=O)cn12
IC50 [1]: 240 nM | IC50 [2]: 270 nM

Compound: Cc1c(CC#N)nc2ccc(-n3ccc(OCc4ccc(F)cc4)cc3=O)cn12
IC50 [1]: 170 nM | IC50 [2]: 180 nM

Compound: Cc1c(C(=O)C2CC2)nc2ccc(-n3ccc(OCc4ccc(F)cc4)cc3=O)cn12
IC50 [1]: > 1000 nM | IC50 [2]: > 1000 nM

Compound: Cc1c(C2CC2)nc2ccc(-n3ccc(OCc4cncnc4)cc3=O)cn12
IC50 [1]: > 1000 nM | IC50 [2]: > 1000 nM

These reach a lower IC50 [1]. Values come first.

IC50 [1]: 82 nM | IC50 [2]: 72 nM
Compound: Cc1c(C2CC2)nc2ccc(-n3ccc(OCc4ccc(C(F)(F)F)cc4)cc3=O)cn12

IC50 [1]: 28 nM | IC50 [2]: 42 nM
Compound: Cc1c(C2CC2)nc2ccc(-n3ccc(OCc4ccccc4)cc3=O)cn12

Tmax [4]: 2 h | Kp at 24 h [5]: 0.61 | AUC(0-t) at 8 h [6]: 1880 ng·h/mL | Vd [7]: 1.05 L/kg | IC50 [1]: 20 nM | concentration at 24 h [8]: 351 ng/mL | Cmax [9]: 313 ng/mL | Cp(f) [10]: 66.5 nM | concentration at 24 h [14]: 1350 ng/mL | fraction unbound [15]: 0.02 | logD [16]: 3.2 | concentration at 24 h [19]: 218 ng/g | Cp(f) [20]: 17.2 nM | bioavailability [21]: 58% | clearance [23]: 5.2 mL/min/kg | IC50 [24]: 23 nM | concentration at 24 h [25]: 841 ng/g | IC50 [2]: 26 nM | Kp at 24 h [28]: 0.62
Compound: Cc1c(C2CC2)nc2ccc(-n3ccc(OCc4ccc(Cl)cc4)cc3=O)cn12
Activity [3]: 3.7% | inhibition in vivo at 10 mg/kg [11]: 29.6% | inhibition in vivo at 10 mg/kg [12]: 36.2% | inhibition in vivo at 3 mg/kg [13]: 15% | inhibition in vivo at 3 mg/kg [17]: 15.4% | Activity [18]: Non-toxic | Activity [22]: Dose-dependent effect | Activity [26]: Non-toxic | Activity [27]: 8.6%

IC50 [1]: 9.3 nM | IC50 [2]: 12 nM
Compound: Cc1c(C2CC2)nc2ccc(-n3ccc(OCc4ccc(Br)cc4)cc3=O)cn12

IC50 [1]: 15 nM | IC50 [2]: 17 nM
Compound: Cc1c(C2CC2)nc2ccc(-n3ccc(OCc4csc(C(F)(F)F)c4)cc3=O)cn12

IC50 [1]: 11 nM | IC50 [24]: 42 nM | IC50 [2]: 6.8 nM
Compound: Cc1c(C2CC2)nc2ccc(-n3ccc4oc(-c5ccc(Cl)cc5)cc4c3=O)cn12

IC50 [1]: 6.3 nM | IC50 [2]: 3 nM
Compound: Cc1c(C2CC2)nc2ccc(NC(=O)COc3ccc(OC(F)(F)F)cc3)cn12

IC50 [1]: 30 nM | logD [16]: 2.8 | IC50 [24]: 140 nM | IC50 [2]: 37 nM
Compound: Cc1c(C2CC2)nc2ccc(-n3ccc(OCc4ccc(Cl)cc4)nc3=O)cn12

IC50 [1]: 80 nM | IC50 [2]: 78 nM
Compound: Cc1nc2ccc(-n3ccc(OCc4ccccc4)cc3=O)cn2c1C
